# High-throughput results from PubChem.
# SENP8 block-1 – SENP8 (human) protease inhibition; Q96LD8; recombinant SENP8, Nedd8 substrate fluorescence; inhibition, % at 20 µM; 360,000 compounds, 0.64% hits; in the data active = inhibition mostly above about 40%, no sharp cut-off; inactive = mostly below about 27%
# SENP7 inh – blocks the human protease SENP7; inhibition, % at 5 µM; AID 434973; 330,000 compounds, 1.5% hits; recombinant SENP7, Z-RLRGG-aminoluciferin luminescence, 40 min;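 active = inhibition above about 50% at the single test dose, limit read from the data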;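 note: plate controls were DMSO with enzyme for no effect and no enzyme buffer wells for full effect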
# Target sequence (Q9BQF6 706-1050 limits assumed): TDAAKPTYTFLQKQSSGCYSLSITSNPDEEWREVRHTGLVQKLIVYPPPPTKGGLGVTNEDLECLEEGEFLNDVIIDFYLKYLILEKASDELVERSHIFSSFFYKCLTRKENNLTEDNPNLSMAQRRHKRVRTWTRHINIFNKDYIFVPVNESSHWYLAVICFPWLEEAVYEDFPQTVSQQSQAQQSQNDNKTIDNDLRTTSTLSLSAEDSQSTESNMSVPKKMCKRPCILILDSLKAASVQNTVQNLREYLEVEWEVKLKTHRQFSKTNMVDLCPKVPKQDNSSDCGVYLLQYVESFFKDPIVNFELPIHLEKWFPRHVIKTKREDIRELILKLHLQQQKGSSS
# SENP6 inh – blocks the human protease SENP6 | Q9GZR1 | Recombinant SENP6 catalytic domain, aminoluciferin luminescence | inhibition, % at 10 µM | 330,000 compounds, 1.8% hits | AID 2599;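 active = inhibition above about 50% at the single tested dose, limit read from the data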;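 note: plate controls were DMSO wells with enzyme for no effect and DMSO wells lacking enzyme for full effect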
# Apaf-1 inh – inhibitors of human Apaf-1 apoptosome. O14727. reconstituted apoptosome caspase-3 activity, DEVD-Rh110 fluorescence. inhibition, % at 20 µM. 330,000 compounds, 0.71% hits; active = inhibition of at least 40% at 20 µM;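 note: plate controls were DMSO wells for no effect and DEVD-CHO caspase inhibitor wells for full effect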
#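 Material: reconstituted apoptosome with Apaf-1, cytochrome c, caspase-9, procaspase-3, dATP. Technique: Rh110 fluorescence intensity. Buffer or medium: pH 7.5 Hepes buffer with CHAPS, BSA, DTT. Times: 30 min plus 50 min, RT.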
# UBC13 inh – blocks human UBC13 polyubiquitin chain formation. TR-FRET. inhibition, % at 20 µM. 330,000 compounds, 0.47% hits; in the data active = inhibition above about 45%, passing the limit was not always enough
# Target sequence (P61088 whole entry, looked up): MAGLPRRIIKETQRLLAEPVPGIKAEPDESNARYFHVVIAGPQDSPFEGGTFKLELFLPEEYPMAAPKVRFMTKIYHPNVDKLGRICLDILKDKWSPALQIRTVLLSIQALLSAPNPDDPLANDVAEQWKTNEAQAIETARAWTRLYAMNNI
# SENP8 block-2 – inhibitors of human SENP8 protease; 330,000 compounds, 1.2% hits; inhibition, % at 10 µM; purified SENP8, Z-RLRGG-aminoluciferin cleavage, luminescence; Q96LD8; in the data active = inhibition above about 50%
# SENP8 inh conf – confirmation of human SENP8 protease inhibitors | inhibition, % at 25 µM | purified SENP8, Nedd8-AMC/pro-Nedd8 cleavage fluorescence, 30 min | 1,400 compounds, 15% hits | shares compounds with SENP8 block-1; in the data active = inhibition mostly above about 39%, no sharp cut-off; inactive = mostly below about 34%
# Numbers without * were called inactive; nt = no result given. Rows were chosen to be rich in hits. Some 3% of all compounds tested hit in one or more screens of this group.
SMILES,SENP8 block-1,SENP7 inh,SENP6 inh,Apaf-1 inh,UBC13 inh,SENP8 block-2,SENP8 inh conf
CC(=O)Nc1ccc(N=c2cc([N+](=O)[O-])cc(Cl)n2O)cc1,51*,18,2,4,-17,16,28
COc1ccccc1N1C(=O)c2ccccc2NC1c1ccncc1 (centres undefined),-457,-3,15,-2,8,-8,nt
CCOc1cc(/C=C2\N=C(SC)SC2=O)cc([N+](=O)[O-])c1OC(C)=O,45*,-8,16,6,-92,10,9
COC(=O)[C@@]12C[C@@H](CC(=O)NCCC(C)C)C(=O)N(Cc3ccc4c(c3)OCO4)C1=CCC(C)(C)C2,13,nt,nt,nt,nt,nt,nt
CSCCC(C(=O)Nc1c(C)cccc1C)n1c(-c2ccc(C(F)(F)F)cc2)nc2ccccc21 (centres undefined),-28,nt,nt,nt,nt,nt,nt
O=[N+]([O-])c1ccc(CNc2ccc(Cl)cc2)s1,42*,27,19,12,-8,-1,13
O=S(=O)(c1ccc(NC(=S)Nc2ccc3c(c2)OCO3)cc1)N1CCOCC1,44*,11,13,5,9,5,-5
COc1ccccc1NC(=O)COc1ccc(/C=N/NS(=O)(=O)c2ccc(C)cc2)cc1,47*,-2,-23,13,-8,-4,14
CC(C)(C)c1ccc2c(c1)OC(C(=O)N/N=C/c1ccc([N+](=O)[O-])o1)CO2 (centres undefined),44*,10,2,17,-16,2,15
COc1ccc(OC)c(S(=O)(=O)N2CCC(C(=O)N3CCc4ccccc4C3)CC2)c1,44*,-12,-20,16,-7,-8,38
O=C(O)/C=C/C(=O)Nc1ccc(O)cc1,81*,-4,-10,-22,13,-4,31
C[C@@H]1CN([C@H](C)CO)C(=O)c2cc(C#CC3CCCCC3)cnc2O[C@H]1CN(C)Cc1cccnc1,28,nt,nt,nt,nt,nt,nt
O=[N+]([O-])c1ccc(-[n+]2ccc3ccccc3c2)c([N+](=O)[O-])c1,46*,0,41,-7,-15,22,35
Cc1c(Cl)cccc1NC(=S)NCCc1ccccn1,47*,2,-21,-3,2,5,16
COC(=O)C1CCN(Cc2c(C(=O)N3C[C@@H](C)O[C@@H](C)C3)nc3ccc(Cl)cn23)CC1,16,-11,-2,-6,-13,-3,nt
Cc1ccc(C(=O)NCCn2c(N)c(C#N)c3nc4ccccc4nc32)cc1,-272,34,43,10,-1,10,nt
COc1ccc(Cc2nnc(SCC(=O)N3CCc4ccccc4C3)o2)cc1,39*,-10,-12,26,-2,0,76*
CC1(C(=O)O)CCCN(C(=O)c2cc3ccccc3s2)C1 (centres undefined),18,nt,nt,nt,nt,nt,nt
CCOC(=O)C1CCN(S(=O)(=O)c2ccc(-c3cc(C(F)(F)F)n(C)n3)s2)CC1,52*,-1,-9,10,1,-2,35
COCCNC(=S)NN=C1CCCCC1,46*,7,-5,-3,-8,7,14
CN(Cc1ccccc1)S(=O)(=O)c1ccc(Cl)c(C(=O)N2CCOCC2)c1,14,nt,nt,nt,nt,nt,nt
O=C(O)c1ccc(Cl)c(S(=O)(=O)NCc2ccco2)c1,43*,4,-10,0,-1,-13,-8
O=C(c1ccco1)n1c(=S)nc2ccccn21,-12,27,10,0,-6,-8,nt
CC1(C)C[C@H]2C3=CCC4[C@@]5(C)CC[C@H](O)[C@](C)(CO)C5CC[C@@]4(C)[C@]3(C)CC[C@@]2(C)[C@H](O)[C@@H]1O (some centres undefined),40*,-6,-26,1,-28,-14,4
O=C(N/N=C\c1ccc([N+](=O)[O-])o1)c1cncc(Br)c1,66*,4,11,8,-11,14,24
SMILES,SENP8 block-1,SENP7 inh,SENP6 inh,Apaf-1 inh,UBC13 inh,SENP8 block-2,SENP8 inh conf
CCC[C@H]1CN(c2ccc(OC)cc2)C(=O)[C@@H]1CC(=O)NC,8,nt,nt,nt,nt,nt,nt
COc1cccc(C=Nc2ccc3c(c2)OCCO3)c1O,53*,-3,-29,10,-2,-25,30
O=C(C1=C(c2ccccc2)C(=O)c2ccccc2C1=O)c1ccccc1,35,nt,nt,nt,nt,nt,nt
COc1ccc(Nc2nc(N)nc(CN3CCc4ccccc4C3)n2)cc1,44*,6,6,20,13,7,29
COc1c2c(c(OC)c3ccccc13)[C@]1(OC2)O[C@H](CCO)C[C@H](O)[C@H]1O,-11,nt,nt,nt,nt,nt,nt
O=c1oc(/C=C/c2ccc([N+](=O)[O-])s2)nc2ccccc12,11,2,-9,-3,1,-2,nt
Cc1ccccc1-c1noc(-c2ccccc2C(=O)O)n1,10,3,8,5,0,-7,nt
Cc1ccc(CN=Cc2[nH]c3ccc(Br)c(Cl)c3c2O)cc1,44*,1,23,36,-36,1,40
Cc1ccc(S(=O)(=O)N2CCN(c3nc(-c4cccs4)nc4ccccc34)CC2)cc1,-135,nt,nt,nt,nt,nt,nt
O=C(O)c1ccccc1/C=N/NC(=S)NC1CCCCC1,46*,7,2,-3,7,8,1
CCOc1cc(C(c2c(C)[nH][nH]c2=O)c2c(C)[nH][nH]c2=O)cc(Br)c1OC,33,3,5,14,-9,2,nt
Cc1cc(OCC(=O)Nc2ccc(Br)cc2)cc2c1C(=O)CC(C)(C)O2,41*,2,-8,21,-2,-8,16
COC(=O)c1ccc(CNC(=O)c2coc3ccccc3c2=O)cc1,16,2,-2,0,4,-6,nt
CCNc1nc(NCC)nc(OCC(=O)O)n1,46*,3,-15,-34,-1,1,21
O=C(N/N=C/C=C/c1ccccc1[N+](=O)[O-])c1cccs1,7,-3,3,3,-2,5,nt
COc1ccc(CCN2CC(C(=O)Nc3ccc(S(C)(=O)=O)cc3)CC2=O)cc1OC (centres undefined),2,-10,-8,-4,1,-4,nt
COc1cc(OC)cc(-c2c(-c3ccc(F)cc3)c3cc(-c4ccc(OC)nc4)ccc3n2C)c1,-496,2,8,15,29,3,nt
Cc1ccc(/C=N/N2C(=S)SC(C)(C)C2N(O)C(=O)Nc2ccc([N+](=O)[O-])cc2)cc1 (centres undefined),40*,1,-8,15,-16,-1,6
COC(=O)[C@@]12C[C@@H](CC(=O)N3CCN(C(=O)c4ccco4)CC3)C(=O)N(Cc3cccc4ccccc34)C1=CCC(C)(C)C2,22,nt,nt,nt,nt,nt,nt
O=C(O)CC(NC(=O)C1c2ccccc2Oc2ccccc21)c1ccc(OC2CCCC2)cc1 (centres undefined),3,-3,19,-2,-5,10,nt
